Results from PubChem BioAssay AID651723 (Broad Institute, 2012).
Where “and” joins values, the source holds several entries; their conditions need not be identical. Equal entries are not always repeated. Out of some 350,000 compounds screened, about 740 (0.21%) were called active. The sample as a whole holds a higher share of actives than the screen did. A number with no mark means an inactive call.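 Rule for the calls: active = every replicate reaching activation of at least 50%, whatever the mean replicate activation; inconclusive = replicates that disagree or another doubt; inactive = the rest.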

experiment: increased acetylated PGC1a in cells – cell-based, U2OS, AlphaScreen, signal-increasing mode, PGC1a modulator project, primary screen (AID 651723); settings: U2OS PGC1a acetylation AlphaScreen, overnight; at 15.6 µM; stronger effect = higher value
Method in brief: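 System – flag-PGC1a/GCN5 U2OS cells · Quantity – 7000 U2OS cells per well · Signal – AlphaScreen proximity luminescence, anti-acetyl-lysine antibody · Schedule – overnight compound treatment, 37 °C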

Compound | activation
COc1ccc(-c2ccc(CCC(=O)O)n2NC(=O)c2ccc(C(C)(C)C)cc2)cc1 | -43.5%
CCOC(=O)C1=CC[C@@H](c2ccccc2)N(S(=O)(=O)c2ccc(C)cc2)[C@H]1c1ccc(CC)cc1 | 75.7% (active)
Cc1noc(C)c1S(=O)(=O)Nc1ccc2c(c1)C(=O)N([C@@H](C)CO)C[C@@H](C)[C@@H](CN(C)S(=O)(=O)c1ccccc1)O2 | -50.3%
COc1ccc(NC(=O)/C(Cl)=C(/Cl)S(=O)Cc2ccc(C)cc2)cn1 (stereo not given) | -69.3%
N#Cc1cccc(NC(=O)COC(=O)c2ccccc2C(=O)c2ccc(Cl)c([N+](=O)[O-])c2)c1 | -46.9%
CN1OC[C@@H]2CN(S(=O)(=O)c3cccc4ccccc34)[C@H](c3ccc(N4CCCCC4)cc3)C[C@@H]21 | -47.9%
CC(C)c1cc(C(=O)N/N=C/C(Br)=C/c2ccccc2)n[nH]1 | 125% (active)
Cc1csc(NC(=O)NC2(C(F)(F)F)Oc3ccccc3O2)n1 | 74.6% (active)
NC(=O)N/N=C\c1cccs1 | -76.7%
O=C(Cc1ccccc1)N1N=C(c2ccncc2)CC1(O)C(F)(F)F (stereo not given) | -50%
COc1ccc(CC(NC(C)=O)C(=O)N2CCN(C(=O)Nc3cccc(Cl)c3)CC2)cc1OC (stereo not given) | -50.7%
O=[N+]([O-])c1ccc(C=Nc2ccc(Cl)cc2Cl)s1 | 68.4% (active)
Cc1cc(C)cc(N(CC(=O)Nc2c(C)n(C)n(-c3ccccc3)c2=O)S(C)(=O)=O)c1 | -49.5%
COc1ccc(C(=O)Nc2nc(-c3ccc(OC)cc3)c(-c3ccc([N+](=O)[O-])cc3)s2)cc1 | 55.6% (active)
CC(C)NC(=O)Nc1ccc2c(c1)C(=O)N([C@@H](C)CO)C[C@@H](C)[C@H](CN(C)S(=O)(=O)c1ccccc1)OCCCC[C@@H](C)O2 | -124%
N=C1C(c2nc3ccccc3s2)=C(O)CN1NC(=O)c1ccc([N+](=O)[O-])cc1 | -100%
NC(=NC(=O)c1ccccc1)N1CCOCC1 | -84.1%
O=C(Nc1cccc(Cl)c1)c1cncn1-c1ccc(F)cc1 | -44.8%
Cc1ccc(S(=O)(=O)Nc2ccc3c(c2)C(=O)N([C@H](C)CO)C[C@H](C)[C@H](CN(C)C(=O)NC(C)C)OCCCC[C@@H](C)O3)cc1 | -41.5%
C[C@H](CO)N1C[C@H](C)[C@H](CN(C)Cc2ccc(C(=O)O)cc2)Oc2ncc(-c3ccccc3)cc2C1=O | -41.5%
S=C1NC(c2ccccc2)=NCN1c1ccc(Br)cc1 | -80.9%
COc1ccc(C(=O)/C=C/c2cccnc2)c(OC)c1 | 70.7% (active)
COc1cccc(CNC(=O)CCC2CCCN(Cc3ccc(OC(F)F)cc3)C2)c1 (stereo not given) | -52.5%

Compound | activation
NC(=O)Cc1ccc2c(c1)[nH]c1ccccc12 | 116% (active)
Cc1cc(C(=O)N/N=C\C(Br)=C\c2ccccc2)c(C)o1 | 85.5% (active)
Cc1cc(C(=O)NNS(=O)(=O)c2ccccc2C(F)(F)F)nn1C(C)(C)C | 259% (active)
CCOc1ccccc1CN1CCN(C2CCC2)CC1CCO (stereo not given) | -74.8%
CCOCCc1nn2c(=O)cc(CSCC(=O)Nc3cccc(C)c3C)nc2s1 | -38.7%
C[C@@H]1CCCCO[C@@H](CN(C)CC2CC2)[C@@H](C)CN([C@H](C)CO)C(=O)c2cc(NC(=O)C3CCCCC3)ccc2O1 | -52.5%
COc1ccc(N(Cc2cc3cc(OC)ccc3[nH]c2=O)S(C)(=O)=O)cc1 | 69.9% (active)
C[C@H](CO)N1C[C@H](C)[C@@H](CN(C)Cc2cccnc2)Oc2cc(C3=CCCC3)ccc2S1(=O)=O | -50.5%
Cc1cccc(NC(=O)c2ccc([N+](=O)[O-])o2)c1 | 149% (active)
C[C@H]1CN([C@@H](C)CO)C(=O)c2cc(C#Cc3ccc(F)cc3)cnc2O[C@@H]1CN(C)C(=O)Nc1ccc(F)cc1 | -44%
CC(C)CCNc1nc(N2CCCC2)c2c(c1C#N)CCN(C)C2 | 102% (active)
CCc1ccc(N2CC(O)=C(c3nc4ccccc4c(=O)[nH]3)C2=N)cc1 | 165% (active)
CCc1cc2c(N3CCN(c4nnc(CC)s4)CC3)ncnc2s1 | 53.5% (active)
O=C(/C=C/Sc1ncn[nH]1)c1ccc(Cl)cc1 | 109% (active)
O=[N+]([O-])c1c(NCCO)cc(Sc2nc3ccccc3s2)c2nonc12 | -45%
O=C(Nc1ccc2c(c1)OCO2)N[C@H]1CC[C@H](CCNC(=O)C2CCC2)O[C@@H]1CO | -46.2%
Cc1nc(SCC(=O)NC2CCCC2)[nH]c(=O)c1C | -42.3%
Cc1cc(C)nc(S/C=C/C(=O)c2ccccc2)n1 | 63.2% (active)
Cc1cccc(-c2ccc(C3[C@@H]4CN(C(=O)Nc5ccc(C(F)(F)F)cc5)C[C@H]3N4)cc2)c1 (stereo not given in full) | -92.4% and -92.8%
N#Cc1ccc(C(c2ccc(C#N)cc2)n2cncn2)cc1 | -48.6%
Cn1c2c(c(=O)n(C)c1=O)C(c1cccc(F)c1)C(C#N)=C(N)O2 (stereo not given) | -80.9%
CC1(C)CCSC(/C=C/c2ccccc2)=N1 | 183% (active)
